Laboratory results as given in ChEMBL document CHEMBL1153792, “Synthesis, characterization and evaluation of antibacterial activity of some thiazolo[3,2-b][1,2,4]triazole incorporating diphenylsulfone moieties” (2009).
≈ marks a conversion by molar mass, not a printed value.

Key:
Type in all cases: functional
Citrobacter freundii = experiment: Antimicrobial activity against Citrobacter freundii ATCC 8090 after 18 to 24 hrs by liquid broth method
How it was run: (§1)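 Serial twofold dilution in Mueller–Hinton broth in 96-well format. Compounds were dissolved in DMSO and tested at final levels of 1024, 512, 256, 128, 64, 32, 16, 8, 4 and 2. Inoculum was a 0.5 McFarland suspension. Plates were incubated at 37 °C for 18–24 h. MIC was read by eye as the lowest concentration clearly inhibiting growth.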

Acinetobacter baumannii = experiment: Antimicrobial activity against Acinetobacter baumannii ATCC 19606 after 18 to 24 hrs by liquid broth method; how it was run: as §1
Bacillus cereus = experiment: Antimicrobial activity against Bacillus cereus ATCC 14579 after 18 to 24 hrs by liquid broth method; how it was run: as §1
Escherichia coli = experiment: Antimicrobial activity against Escherichia coli ATCC 11775 after 18 to 24 hrs by liquid broth method; how it was run: as §1
[1] = tested on: Staphylococcus epidermidis; experiment: Antimicrobial activity against Staphylococcus epidermidis ATCC 14990 after 18 to 24 hrs by liquid broth method; how it was run: as §1
Enterococcus faecalis = experiment: Antimicrobial activity against Enterococcus faecalis ATCC 19433 after 18 to 24 hrs by liquid broth method; how it was run: as §1
Pseudomonas aeruginosa = experiment: Antimicrobial activity against Pseudomonas aeruginosa ATCC 9027 after 18 to 24 hrs by liquid broth method; how it was run: as §1
Staphylococcus aureus = experiment: Antimicrobial activity against Staphylococcus aureus ATCC 12600 after 18 to 24 hrs by liquid broth method; how it was run: as §1

## O=C(CSc1nnc(-c2ccc(S(=O)(=O)c3ccc(Br)cc3)cc2)[nH]1)c1ccccc1
Citrobacter freundii
  MIC: 128 µg/mL (≈ 249 µM)
Acinetobacter baumannii
  MIC: 64 µg/mL (≈ 124 µM)
Bacillus cereus
  MIC: 128 µg/mL (≈ 249 µM)
Escherichia coli
  MIC: 64 µg/mL (≈ 124 µM)
[1]
  MIC: 64 µg/mL (≈ 124 µM)
Enterococcus faecalis
  MIC: 256 µg/mL (≈ 498 µM)
Pseudomonas aeruginosa
  MIC: 128 µg/mL (≈ 249 µM)
Staphylococcus aureus
  MIC: 128 µg/mL (≈ 249 µM)

## O=C(CSc1nnc(-c2ccc(S(=O)(=O)c3ccc(Cl)cc3)cc2)[nH]1)c1ccccc1
Citrobacter freundii
  MIC: 128 µg/mL (≈ 272 µM)
Acinetobacter baumannii
  MIC: 64 µg/mL (≈ 136 µM)
Bacillus cereus
  MIC: 64 µg/mL (≈ 136 µM)
Escherichia coli
  MIC: 64 µg/mL (≈ 136 µM)
[1]
  MIC: 64 µg/mL (≈ 136 µM)
Enterococcus faecalis
  MIC: 256 µg/mL (≈ 545 µM)
Pseudomonas aeruginosa
  MIC: 64 µg/mL (≈ 136 µM)
Staphylococcus aureus
  MIC: 64 µg/mL (≈ 136 µM)

## O=C(CSc1nnc(-c2ccc(S(=O)(=O)c3ccccc3)cc2)[nH]1)c1ccccc1
Citrobacter freundii
  MIC: 128 µg/mL (≈ 294 µM)
Acinetobacter baumannii
  MIC: 64 µg/mL (≈ 147 µM)
Bacillus cereus
  MIC: 128 µg/mL (≈ 294 µM)
Escherichia coli
  MIC: 64 µg/mL (≈ 147 µM)
[1]
  MIC: 64 µg/mL (≈ 147 µM)
Enterococcus faecalis
  MIC: 256 µg/mL (≈ 588 µM)
Pseudomonas aeruginosa
  MIC: 128 µg/mL (≈ 294 µM)
Staphylococcus aureus
  MIC: 64 µg/mL (≈ 147 µM)

## O=S(=O)(c1ccccc1)c1ccc(-c2nc3scc(-c4ccccc4)n3n2)cc1
Citrobacter freundii
  MIC: 128 µg/mL (≈ 307 µM)
Acinetobacter baumannii
  MIC: 64 µg/mL (≈ 153 µM)
Bacillus cereus
  MIC: 512 µg/mL (≈ 1230 µM)
Escherichia coli
  MIC: 64 µg/mL (≈ 153 µM)
[1]
  MIC: 64 µg/mL (≈ 153 µM)
Enterococcus faecalis
  MIC: 512 µg/mL (≈ 1230 µM)
Pseudomonas aeruginosa
  MIC: 128 µg/mL (≈ 307 µM)
Staphylococcus aureus
  MIC: 128 µg/mL (≈ 307 µM)

## O=S(=O)(c1ccc(Br)cc1)c1ccc(-c2nc3scc(-c4ccc(Br)cc4)n3n2)cc1
Citrobacter freundii
  MIC: 128 µg/mL (≈ 222 µM)
Acinetobacter baumannii
  MIC: 64 µg/mL (≈ 111 µM)
Bacillus cereus
  MIC: 256 µg/mL (≈ 445 µM)
Escherichia coli
  MIC: 64 µg/mL (≈ 111 µM)
[1]
  MIC: 64 µg/mL (≈ 111 µM)
Enterococcus faecalis
  MIC: 256 µg/mL (≈ 445 µM)
Pseudomonas aeruginosa
  MIC: 128 µg/mL (≈ 222 µM)
Staphylococcus aureus
  MIC: 128 µg/mL (≈ 222 µM)

## O=S(=O)(c1ccc(Br)cc1)c1ccc(-c2nc3scc(-c4ccccc4)n3n2)cc1
Citrobacter freundii
  MIC: 128 µg/mL (≈ 258 µM)
Acinetobacter baumannii
  MIC: 64 µg/mL (≈ 129 µM)
Bacillus cereus
  MIC: 256 µg/mL (≈ 516 µM)
Escherichia coli
  MIC: 64 µg/mL (≈ 129 µM)
[1]
  MIC: 64 µg/mL (≈ 129 µM)
Enterococcus faecalis
  MIC: 256 µg/mL (≈ 516 µM)
Pseudomonas aeruginosa
  MIC: 128 µg/mL (≈ 258 µM)
Staphylococcus aureus
  MIC: 128 µg/mL (≈ 258 µM)

## O=S(=O)(c1ccc(Br)cc1)c1ccc(-c2nnc(S)[nH]2)cc1
Citrobacter freundii
  MIC: 128 µg/mL (≈ 323 µM)
Acinetobacter baumannii
  MIC: 64 µg/mL (≈ 161 µM)
Bacillus cereus
  MIC: 64 µg/mL (≈ 161 µM)
Escherichia coli
  MIC: 64 µg/mL (≈ 161 µM)
[1]
  MIC: 256 µg/mL (≈ 646 µM)
Enterococcus faecalis
  MIC: 256 µg/mL (≈ 646 µM)
Pseudomonas aeruginosa
  MIC: 128 µg/mL (≈ 323 µM)
Staphylococcus aureus
  MIC: 64 µg/mL (≈ 161 µM)

## CN(C)[C@@H]1C(O)=C(C(N)=O)C(=O)[C@@]2(O)C(O)=C3C(=O)c4c(O)cccc4[C@@](C)(O)[C@H]3C[C@@H]12 [TETRACYCLINE]
Citrobacter freundii
  MIC: 1 µg/mL (≈ 2.25 µM)
Acinetobacter baumannii
  MIC: 1.5 µg/mL (≈ 3.38 µM)
Bacillus cereus
  MIC: 0.094 µg/mL (≈ 0.212 µM)
Escherichia coli
  MIC: 1.5 µg/mL (≈ 3.38 µM)
[1]
  MIC: 24 µg/mL (≈ 54 µM)
Enterococcus faecalis
  MIC: 32 µg/mL (≈ 72 µM)
Pseudomonas aeruginosa
  MIC: 12 µg/mL (≈ 27 µM)
Staphylococcus aureus
  MIC: 0.19 µg/mL (≈ 0.428 µM)

## O=S(=O)(c1ccc(Cl)cc1)c1ccc(-c2nc3scc(-c4ccc(Br)cc4)n3n2)cc1
Citrobacter freundii
  MIC: > 1020 µg/mL
Acinetobacter baumannii
  MIC: 128 µg/mL (≈ 241 µM)
Bacillus cereus
  MIC: > 1020 µg/mL
Escherichia coli
  MIC: > 1020 µg/mL
[1]
  MIC: > 1020 µg/mL
Enterococcus faecalis
  MIC: > 1020 µg/mL
Pseudomonas aeruginosa
  MIC: > 1020 µg/mL
Staphylococcus aureus
  MIC: 512 µg/mL (≈ 964 µM)

## O=S(=O)(c1ccccc1)c1ccc(-c2nc3scc(-c4ccc(Br)cc4)n3n2)cc1
Citrobacter freundii
  MIC: 128 µg/mL (≈ 258 µM)
Acinetobacter baumannii
  MIC: 64 µg/mL (≈ 129 µM)
Bacillus cereus
  MIC: 128 µg/mL (≈ 258 µM)
Escherichia coli
  MIC: 64 µg/mL (≈ 129 µM)
[1]
  MIC: 64 µg/mL (≈ 129 µM)
Enterococcus faecalis
  MIC: 256 µg/mL (≈ 516 µM)
Pseudomonas aeruginosa
  MIC: 128 µg/mL (≈ 258 µM)
Staphylococcus aureus
  MIC: 128 µg/mL (≈ 258 µM)

## O=C(CSc1nnc(-c2ccc(S(=O)(=O)c3ccc(Cl)cc3)cc2)[nH]1)c1ccc(Br)cc1
Citrobacter freundii
  MIC: 128 µg/mL (≈ 233 µM)
Acinetobacter baumannii
  MIC: 64 µg/mL (≈ 117 µM)
Bacillus cereus
  MIC: 64 µg/mL (≈ 117 µM)
Escherichia coli
  MIC: 64 µg/mL (≈ 117 µM)
[1]
  MIC: 64 µg/mL (≈ 117 µM)
Enterococcus faecalis
  MIC: 256 µg/mL (≈ 466 µM)
Pseudomonas aeruginosa
  MIC: 64 µg/mL (≈ 117 µM)
Staphylococcus aureus
  MIC: 64 µg/mL (≈ 117 µM)

## O=S(=O)(c1ccccc1)c1ccc(-c2nnc(S)[nH]2)cc1
Citrobacter freundii
  MIC: > 1020 µg/mL
Acinetobacter baumannii
  MIC: 256 µg/mL (≈ 807 µM)
Bacillus cereus
  MIC: 1020 µg/mL (≈ 3230 µM)
Escherichia coli
  MIC: 512 µg/mL (≈ 1610 µM)
[1]
  MIC: > 1020 µg/mL
Enterococcus faecalis
  MIC: > 1020 µg/mL
Pseudomonas aeruginosa
  MIC: > 1020 µg/mL
Staphylococcus aureus
  MIC: 512 µg/mL (≈ 1610 µM)

## O=S(=O)(c1ccc(Cl)cc1)c1ccc(-c2nc3scc(-c4ccccc4)n3n2)cc1
Citrobacter freundii
  MIC: > 1020 µg/mL
Acinetobacter baumannii
  MIC: 512 µg/mL (≈ 1130 µM)
Bacillus cereus
  MIC: > 1020 µg/mL
Escherichia coli
  MIC: 1020 µg/mL (≈ 2270 µM)
[1]
  MIC: > 1020 µg/mL
Enterococcus faecalis
  MIC: > 1020 µg/mL
Pseudomonas aeruginosa
  MIC: > 1020 µg/mL
Staphylococcus aureus
  MIC: > 1020 µg/mL

## CC1(C)S[C@@H]2[C@H](NC(=O)[C@H](N)c3ccccc3)C(=O)N2[C@H]1C(=O)O [AMPICILLIN]
Citrobacter freundii
  MIC: 2 µg/mL (≈ 5.72 µM)
[1]
  MIC: 0.064 µg/mL (≈ 0.183 µM)
Enterococcus faecalis
  MIC: 0.5 µg/mL (≈ 1.43 µM)
Staphylococcus aureus
  MIC: 0.5 µg/mL (≈ 1.43 µM)

## O=C(CSc1nnc(-c2ccc(S(=O)(=O)c3ccc(Br)cc3)cc2)[nH]1)c1ccc(Br)cc1
Citrobacter freundii
  MIC: 128 µg/mL (≈ 216 µM)
Acinetobacter baumannii
  MIC: 64 µg/mL (≈ 108 µM)
Bacillus cereus
  MIC: 256 µg/mL (≈ 431 µM)
Escherichia coli
  MIC: 64 µg/mL (≈ 108 µM)
[1]
  MIC: 64 µg/mL (≈ 108 µM)
Enterococcus faecalis
  MIC: 128 µg/mL (≈ 216 µM)
Pseudomonas aeruginosa
  MIC: 128 µg/mL (≈ 216 µM)
Staphylococcus aureus
  MIC: 128 µg/mL (≈ 216 µM)

## O=C(CSc1nnc(-c2ccc(S(=O)(=O)c3ccccc3)cc2)[nH]1)c1ccc(Br)cc1
Citrobacter freundii
  MIC: 512 µg/mL (≈ 995 µM)
Acinetobacter baumannii
  MIC: 512 µg/mL (≈ 995 µM)
Bacillus cereus
  MIC: 512 µg/mL (≈ 995 µM)
Escherichia coli
  MIC: 512 µg/mL (≈ 995 µM)
[1]
  MIC: 512 µg/mL (≈ 995 µM)
Enterococcus faecalis
  MIC: 512 µg/mL (≈ 995 µM)
Pseudomonas aeruginosa
  MIC: 512 µg/mL (≈ 995 µM)
Staphylococcus aureus
  MIC: 512 µg/mL (≈ 995 µM)

## O=S(=O)(c1ccc(Cl)cc1)c1ccc(-c2nnc(S)[nH]2)cc1
Citrobacter freundii
  MIC: > 1020 µg/mL
Acinetobacter baumannii
  MIC: 256 µg/mL (≈ 728 µM)
Bacillus cereus
  MIC: 1020 µg/mL (≈ 2910 µM)
Escherichia coli
  MIC: 1020 µg/mL (≈ 2910 µM)
[1]
  MIC: 1020 µg/mL (≈ 2910 µM)
Enterococcus faecalis
  MIC: > 1020 µg/mL
Pseudomonas aeruginosa
  MIC: 1020 µg/mL (≈ 2910 µM)
Staphylococcus aureus
  MIC: 1020 µg/mL (≈ 2910 µM)
